# Source: PMC3710193 (Journal of immunology (Baltimore, Md. : 1950), 2011)
# pKd: −log10 of the molar value. Values joined by “and” are separate entries in the source; they are usually repeats but may differ in a detail not shown here. Equal values may be shown once.
# Experiments:
# Vβ7 NKT TCR / CD1d-Ag = experiment: SPR of Vβ7 NKT TCR binding to glycolipid-loaded CD1d; set-up: species or system mouse
# How it was run: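 Refolded mouse Vα14-Vβ7 NKT TCR flowed over glycolipid-loaded mouse CD1d (baculovirus-expressed, BirA/His-tagged) captured on streptavidin chips; CD1d-endogenous lipid surface subtracted. 25°C, HEPES buffer pH 7.4, 150 mM NaCl, 0.005% P20. Kinetics: 300–500 RU, 0.19–25 μM, 50 μl/min for 60 s, 1:1 Langmuir fit, duplicate. Steady-state: 2000 RU, 0.039–40 μM, 5 μl/min for 90 s, one-site fit.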
# spleen NKT cells [1] = experiment: CFSE proliferation assay of spleen NKT cells; type: cell-based, C57BL/6 mice; conditions: 72 hr, 100, 10 and 1 ng/ml
# spleen cells = experiment: Cytometric bead array of 72 hr splenocyte culture supernatants; type: cell-based, C57BL/6 mice; conditions: 72 hr spleen cell cultures, CBA
# How it was run: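 C57BL/6 splenocytes (5×10^5/well) pulsed with test glycolipid at 100, 10 or 1 ng/ml and cultured overnight. Medium was then replaced without further glycolipid, and supernatants were harvested at 72 hr. Mean ± SEM of three independent experiments (IL-10: two), each the mean of duplicate cultures.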
# spleen NKT cells [2] = experiment: Intracellular cytokine staining for IFN-γ in spleen NKT cells at 8 hours; type: cell-based, C57BL/6 mice; conditions: highest dose 100 ng/ml, ICS
# How it was run: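 Splenocytes from C57BL/6 mice (5×10^5/well) were cultured 8 hr with test glycolipid (100, 10, 1 ng/ml), with Golgistop for the final 4 hr. Four replicate wells were pooled per determination. Cells were surface-stained with glycolipid-loaded CD1d tetramer-PE and anti-TCR-β, fixed, permeabilised and stained for intracellular IFN-γ. Mean ± SEM of three experiments, each the mean of duplicate cultures.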
# NKT cells = experiment: In vivo stimulation of NKT cells, serum cytokines by cytometric bead array; set-up: species or system mice; conditions: 1 μg i.p.
# How it was run: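 Mice received 1 μg test glycolipid i.p. in 200 μL PBS. Serum was collected at 2 and 24 hr, and IFN-γ and IL-4 were quantified by cytometric bead array. Ratio taken as serum IFN-γ at 24 hr over IL-4 at 2 hr. Results combine three independent experiments, 10 mice per group.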
# [3] = biological target: T1, Vβ8.2 NKT TCR (Vα14-Vβ8.2) / CD1d-Ag (Mus musculus, UniProt P11609+Z9CWY5XBV8); experiment: SPR of Vβ8.2 NKT TCR binding to glycolipid-loaded CD1d; conditions: for ka / kd: SPR kinetic experiment, 25°C, 1:1 Langmuir model
# T1 sequence (P11609 22-305 limits assumed): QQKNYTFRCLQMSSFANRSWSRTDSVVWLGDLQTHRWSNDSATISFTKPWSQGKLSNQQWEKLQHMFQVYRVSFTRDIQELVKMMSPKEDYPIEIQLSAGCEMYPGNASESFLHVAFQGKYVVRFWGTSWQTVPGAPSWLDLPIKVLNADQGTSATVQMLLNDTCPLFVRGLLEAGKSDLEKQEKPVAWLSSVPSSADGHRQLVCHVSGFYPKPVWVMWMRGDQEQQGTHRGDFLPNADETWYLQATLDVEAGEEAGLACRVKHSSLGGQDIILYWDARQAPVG
# T1 sequence (P01887 21-119): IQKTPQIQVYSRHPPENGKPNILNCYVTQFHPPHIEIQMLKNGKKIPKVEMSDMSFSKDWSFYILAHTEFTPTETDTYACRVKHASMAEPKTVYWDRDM
# [4] = Vβ7 TCR, SPR kinetic experiment, 25°C, 1:1 Langmuir model
"pKd ([3]; KD(eq), Vβ8.2 TCR, steady-state affinity determined in separate experiment)",NKT TCR affinity relative to CD1d-α-GalCer interaction (fold lower) ([3]; Vβ8.2 NKT TCR),kd ([3]; Vβ8.2 TCR),"pKd ([3]; affinity (KD(eq)), Vβ8.2 NKT TCR, response at equilibrium)",SMILES,NKT TCR affinity relative to CD1d-α-GalCer interaction (fold lower) (Vβ7 NKT TCR / CD1d-Ag; Vβ7 NKT TCR),NKT cell proliferation (in words) (spleen NKT cells [1]),"cytokine amounts, fold lower compared to α-GalCer (spleen cells)",IFN-γ+ NKT cells (spleen NKT cells [2]),ratio of peak IFN-γ response (24 hours) to peak IL-4 response (2 hours) (NKT cells; serum),serum IFN-γ production in vivo compared to α-GalCer (NKT cells; serum at 2 and 24 hr),serum IL-4 production in vivo compared to α-GalCer (NKT cells; serum at 2 and 24 hr),ka ([3]; Vβ8.2 TCR),ka (Vβ7 NKT TCR / CD1d-Ag; [4]) [M⁻¹ s⁻¹],kd (Vβ7 NKT TCR / CD1d-Ag; [4]) [s⁻¹]
~5.70 and 5.70,approximately 10 fold,0.29 s⁻¹ and 0.29 ± 0.02 s⁻¹,,CCCCCCCCCCCCCCCCCCCCCCCCCC(=O)N[C@@H](CC[C@H]1O[C@H](CO)[C@H](O)[C@H](O)[C@H]1O)[C@H](O)[C@H](O)CCCCCCCCCCCCCC [α-C-GalCer],approximately 10 fold,little difference in the proliferative response,2–5 fold,~ 12%,Th1-like bias,lower amounts,lower amounts,225000 M⁻¹ s⁻¹ and 225000 ± 41000 M⁻¹ s⁻¹,,
,,0.02 s^−1 and 0.02 ± 4.5×10^−4 s^−1,6.52,"CCCCCCCCCCCCCCCCCCCCCCCCCC(=O)N[C@@H](CO[C@H]1O[C@H](CO)[C@H](O)[C@H](O)[C@H]1O)[C@H](O)[C@H](O)CCCCCCCCCCCCCC [α-GalCer, α-galactosylceramide, reference compound]",,,,approximately 25%,,,,162000 M⁻¹ s⁻¹ and 162000 ± 9500 M⁻¹ s⁻¹,231000 ± 31500,0.09 ± 0.003
